Reference: ChEMBL document CHEMBL1147049, “Inhibition of MRP1/ABCC1, MRP2/ABCC2, and MRP3/ABCC3 by nucleoside, nucleotide, and non-nucleoside reverse transcriptase inhibitors” (Drug Metab Dispos, 2007)

biological target: T1, ATP-binding cassette sub-family C member 2 (Homo sapiens, UniProt Q92887); test: Inhibition of human MRP2 expressed in MDCK2 cells assessed as increase in intracellular CMF fluorescence by CMFDA assay; assay type: cell-based; settings: mdck-ii
Procedure, shortened: (§1)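 MDCKII cells stably transfected with human MRP1, MRP2 or MRP3 cDNA, parental MDCKII as control, grown in DMEM with 10% FCS. Cells preincubated 30 min at 37 °C in darkness ± inhibitor in HBSS with 1 mM pyruvate, then 50 nM CMFDA (final) added for 10 min. Intracellular CMF fluorescence read by confocal laser-scanning microscopy. 20 µM MK571 positive control. At least triplicate, different days.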

T1 sequence (Q92887 whole entry): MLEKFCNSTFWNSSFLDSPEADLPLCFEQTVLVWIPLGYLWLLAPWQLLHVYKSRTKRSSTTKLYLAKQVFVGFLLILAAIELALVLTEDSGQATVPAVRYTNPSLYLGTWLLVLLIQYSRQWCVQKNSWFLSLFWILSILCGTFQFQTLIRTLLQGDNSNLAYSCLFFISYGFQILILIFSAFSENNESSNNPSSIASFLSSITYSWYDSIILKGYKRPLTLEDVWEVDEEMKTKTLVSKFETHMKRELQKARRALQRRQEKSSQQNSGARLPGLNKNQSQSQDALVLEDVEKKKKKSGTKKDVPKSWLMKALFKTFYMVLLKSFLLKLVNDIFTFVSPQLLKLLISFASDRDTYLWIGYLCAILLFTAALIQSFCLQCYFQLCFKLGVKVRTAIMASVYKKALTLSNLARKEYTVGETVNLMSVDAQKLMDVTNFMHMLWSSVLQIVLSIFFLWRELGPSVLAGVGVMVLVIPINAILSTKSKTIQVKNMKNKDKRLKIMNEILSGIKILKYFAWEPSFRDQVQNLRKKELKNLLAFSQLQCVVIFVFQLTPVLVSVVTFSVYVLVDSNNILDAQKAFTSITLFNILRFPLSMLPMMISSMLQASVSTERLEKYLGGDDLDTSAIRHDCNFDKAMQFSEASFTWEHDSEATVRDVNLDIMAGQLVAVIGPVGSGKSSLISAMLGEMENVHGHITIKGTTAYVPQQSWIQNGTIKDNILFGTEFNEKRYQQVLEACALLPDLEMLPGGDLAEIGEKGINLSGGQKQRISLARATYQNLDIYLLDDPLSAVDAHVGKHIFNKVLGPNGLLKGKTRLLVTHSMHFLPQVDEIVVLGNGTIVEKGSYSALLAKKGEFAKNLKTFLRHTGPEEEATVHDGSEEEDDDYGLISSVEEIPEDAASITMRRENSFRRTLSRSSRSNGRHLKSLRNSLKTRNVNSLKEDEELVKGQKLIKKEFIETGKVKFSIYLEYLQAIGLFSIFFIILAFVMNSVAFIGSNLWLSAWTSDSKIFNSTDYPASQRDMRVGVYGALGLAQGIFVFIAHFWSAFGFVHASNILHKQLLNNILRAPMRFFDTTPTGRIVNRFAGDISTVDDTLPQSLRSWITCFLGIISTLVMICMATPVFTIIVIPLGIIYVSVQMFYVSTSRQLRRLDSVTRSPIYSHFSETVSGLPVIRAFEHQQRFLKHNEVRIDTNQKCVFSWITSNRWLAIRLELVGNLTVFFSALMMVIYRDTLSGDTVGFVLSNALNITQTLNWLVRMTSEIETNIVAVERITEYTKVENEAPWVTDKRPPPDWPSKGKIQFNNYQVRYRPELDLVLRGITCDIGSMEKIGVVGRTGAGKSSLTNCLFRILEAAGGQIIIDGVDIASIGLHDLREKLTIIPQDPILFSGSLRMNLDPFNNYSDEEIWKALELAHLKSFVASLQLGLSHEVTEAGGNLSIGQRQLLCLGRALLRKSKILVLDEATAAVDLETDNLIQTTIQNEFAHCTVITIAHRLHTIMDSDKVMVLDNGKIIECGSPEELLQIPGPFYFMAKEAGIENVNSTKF

Row | Structure (SMILES) | Activity
1 | O=C1Nc2ccc(Cl)cc2[C@@](C#CC2CC2)(C(F)(F)F)O1 [EFAVIRENZ] | Dose-dependent effect
2 | CC(C)Nc1cccnc1N1CCN(C(=O)c2cc3cc(NS(C)(=O)=O)ccc3[nH]2)CC1 [DELAVIRDINE] | Dose-dependent effect
3 | Cc1ccnc2c1NC(=O)c1cccnc1N2C1CC1 [NEVIRAPINE] | Dose-dependent effect
4 | Nc1nc(NC2CC2)c2ncn([C@H]3C=C[C@@H](CO)C3)c2n1 [ABACAVIR] | Dose-dependent effect

Other lines, results leading:

Row | Activity | Structure (SMILES)
5 | Dose-dependent effect | Nc1nc(=O)n([C@@H]2CS[C@H](CO)O2)cc1F [EMTRICITABINE]
6 | Dose-dependent effect | C[C@H](Cn1cnc2c(N)ncnc21)OCP(=O)(O)O [TENOFOVIR ANHYDROUS]
7 | Dose-dependent effect | Nc1ccn([C@@H]2CS[C@H](CO)O2)c(=O)n1 [LAMIVUDINE]

biological target: T1, ATP-binding cassette sub-family C member 2; test: Inhibition of human MRP2 expressed in MDCK2 cells assessed as increase in intracellular CMF fluorescence at 16.7 uM by CMFDA assay; assay type: cell-based; settings: mdck-ii; procedure, shortened: as §1

Row | Structure (SMILES) | Activity
8 | CC(C)Nc1cccnc1N1CCN(C(=O)c2cc3cc(NS(C)(=O)=O)ccc3[nH]2)CC1 [DELAVIRDINE] | Active

biological target: T1, ATP-binding cassette sub-family C member 2; test: Inhibition of human MRP2 expressed in MDCK2 cells assessed as increase in intracellular CMF fluorescence at 10 uM by CMFDA assay; assay type: cell-based; settings: mdck-ii; procedure, shortened: as §1

Row | Structure (SMILES) | Activity
9 | O=C1Nc2ccc(Cl)cc2[C@@](C#CC2CC2)(C(F)(F)F)O1 [EFAVIRENZ] | Active
10 | Cc1ccnc2c1NC(=O)c1cccnc1N2C1CC1 [NEVIRAPINE] | Active
11 | Nc1nc(NC2CC2)c2ncn([C@H]3C=C[C@@H](CO)C3)c2n1 [ABACAVIR] | Active

Next, values leading:

Row | Activity | Structure (SMILES)
12 | Active | Nc1nc(=O)n([C@@H]2CS[C@H](CO)O2)cc1F [EMTRICITABINE]
13 | Active | C[C@H](Cn1cnc2c(N)ncnc21)OCP(=O)(O)O [TENOFOVIR ANHYDROUS]
14 | Active | Nc1ccn([C@@H]2CS[C@H](CO)O2)c(=O)n1 [LAMIVUDINE]

biological target: T2, Multidrug resistance-associated protein 1 (Homo sapiens, UniProt P33527); test: Inhibition of human MRP1 expressed in MDCK2 cells assessed as increase in intracellular CMF fluorescence by CMFDA assay; assay type: cell-based; settings: mdck-ii; procedure, shortened: as §1
T2 sequence (P33527 whole entry): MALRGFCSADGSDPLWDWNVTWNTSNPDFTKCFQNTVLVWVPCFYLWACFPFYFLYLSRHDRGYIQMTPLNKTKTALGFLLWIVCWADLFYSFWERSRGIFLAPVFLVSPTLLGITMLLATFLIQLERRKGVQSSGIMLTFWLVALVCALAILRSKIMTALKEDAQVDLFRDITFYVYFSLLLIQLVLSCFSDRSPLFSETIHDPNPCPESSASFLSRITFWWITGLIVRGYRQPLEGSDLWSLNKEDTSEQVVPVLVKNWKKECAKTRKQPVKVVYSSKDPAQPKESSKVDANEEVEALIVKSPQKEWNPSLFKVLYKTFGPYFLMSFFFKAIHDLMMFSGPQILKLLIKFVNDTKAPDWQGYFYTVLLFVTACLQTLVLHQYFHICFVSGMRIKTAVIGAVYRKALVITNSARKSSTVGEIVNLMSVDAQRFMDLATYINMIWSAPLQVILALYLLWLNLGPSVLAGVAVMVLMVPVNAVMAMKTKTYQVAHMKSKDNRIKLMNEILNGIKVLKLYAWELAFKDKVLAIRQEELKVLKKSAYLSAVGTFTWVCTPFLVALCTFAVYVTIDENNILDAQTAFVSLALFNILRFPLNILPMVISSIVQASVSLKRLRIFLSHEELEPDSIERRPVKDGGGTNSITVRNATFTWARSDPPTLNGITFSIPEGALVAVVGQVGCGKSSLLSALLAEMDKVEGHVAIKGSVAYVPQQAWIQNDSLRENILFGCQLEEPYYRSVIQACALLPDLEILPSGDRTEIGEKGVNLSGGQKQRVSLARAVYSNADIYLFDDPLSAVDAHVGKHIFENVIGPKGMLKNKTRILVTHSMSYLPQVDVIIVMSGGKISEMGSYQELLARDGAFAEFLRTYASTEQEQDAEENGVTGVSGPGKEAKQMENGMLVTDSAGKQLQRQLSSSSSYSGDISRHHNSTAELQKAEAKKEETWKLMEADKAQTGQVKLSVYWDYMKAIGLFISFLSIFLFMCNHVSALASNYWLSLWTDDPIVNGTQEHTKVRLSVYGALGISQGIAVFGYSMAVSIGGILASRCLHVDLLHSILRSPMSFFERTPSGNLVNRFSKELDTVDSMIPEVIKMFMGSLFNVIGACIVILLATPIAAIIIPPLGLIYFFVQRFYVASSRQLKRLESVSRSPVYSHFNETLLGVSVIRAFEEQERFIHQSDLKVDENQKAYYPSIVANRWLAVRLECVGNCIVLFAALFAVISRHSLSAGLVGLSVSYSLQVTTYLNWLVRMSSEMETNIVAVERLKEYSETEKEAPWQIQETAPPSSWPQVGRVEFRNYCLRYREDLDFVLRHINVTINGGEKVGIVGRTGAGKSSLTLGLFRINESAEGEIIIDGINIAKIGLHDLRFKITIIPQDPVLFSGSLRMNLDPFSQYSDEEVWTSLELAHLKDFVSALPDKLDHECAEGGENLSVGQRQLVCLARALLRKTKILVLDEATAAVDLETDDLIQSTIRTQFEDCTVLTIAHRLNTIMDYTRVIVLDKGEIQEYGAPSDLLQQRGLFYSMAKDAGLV

Row | Structure (SMILES) | Activity
15 | O=C1Nc2ccc(Cl)cc2[C@@](C#CC2CC2)(C(F)(F)F)O1 [EFAVIRENZ] | Dose-dependent effect
16 | CC(C)Nc1cccnc1N1CCN(C(=O)c2cc3cc(NS(C)(=O)=O)ccc3[nH]2)CC1 [DELAVIRDINE] | Dose-dependent effect
17 | Cc1ccnc2c1NC(=O)c1cccnc1N2C1CC1 [NEVIRAPINE] | Dose-dependent effect
18 | Nc1nc(NC2CC2)c2ncn([C@H]3C=C[C@@H](CO)C3)c2n1 [ABACAVIR] | Dose-dependent effect

The remaining lines, values ahead:

Row | Activity | Structure (SMILES)
19 | Dose-dependent effect | Nc1nc(=O)n([C@@H]2CS[C@H](CO)O2)cc1F [EMTRICITABINE]
20 | Dose-dependent effect | C[C@H](Cn1cnc2c(N)ncnc21)OCP(=O)(O)O [TENOFOVIR ANHYDROUS]
21 | Dose-dependent effect | Nc1ccn([C@@H]2CS[C@H](CO)O2)c(=O)n1 [LAMIVUDINE]

biological target: T3, ATP-binding cassette sub-family C member 3 (Homo sapiens, UniProt O15438); test: Inhibition of human MRP3 expressed in MDCK2 cells assessed as increase in intracellular CMF fluorescence at 16.7 uM by CMFDA assay; assay type: cell-based; settings: mdck-ii; procedure, shortened: as §1
T3 sequence (O15438 whole entry): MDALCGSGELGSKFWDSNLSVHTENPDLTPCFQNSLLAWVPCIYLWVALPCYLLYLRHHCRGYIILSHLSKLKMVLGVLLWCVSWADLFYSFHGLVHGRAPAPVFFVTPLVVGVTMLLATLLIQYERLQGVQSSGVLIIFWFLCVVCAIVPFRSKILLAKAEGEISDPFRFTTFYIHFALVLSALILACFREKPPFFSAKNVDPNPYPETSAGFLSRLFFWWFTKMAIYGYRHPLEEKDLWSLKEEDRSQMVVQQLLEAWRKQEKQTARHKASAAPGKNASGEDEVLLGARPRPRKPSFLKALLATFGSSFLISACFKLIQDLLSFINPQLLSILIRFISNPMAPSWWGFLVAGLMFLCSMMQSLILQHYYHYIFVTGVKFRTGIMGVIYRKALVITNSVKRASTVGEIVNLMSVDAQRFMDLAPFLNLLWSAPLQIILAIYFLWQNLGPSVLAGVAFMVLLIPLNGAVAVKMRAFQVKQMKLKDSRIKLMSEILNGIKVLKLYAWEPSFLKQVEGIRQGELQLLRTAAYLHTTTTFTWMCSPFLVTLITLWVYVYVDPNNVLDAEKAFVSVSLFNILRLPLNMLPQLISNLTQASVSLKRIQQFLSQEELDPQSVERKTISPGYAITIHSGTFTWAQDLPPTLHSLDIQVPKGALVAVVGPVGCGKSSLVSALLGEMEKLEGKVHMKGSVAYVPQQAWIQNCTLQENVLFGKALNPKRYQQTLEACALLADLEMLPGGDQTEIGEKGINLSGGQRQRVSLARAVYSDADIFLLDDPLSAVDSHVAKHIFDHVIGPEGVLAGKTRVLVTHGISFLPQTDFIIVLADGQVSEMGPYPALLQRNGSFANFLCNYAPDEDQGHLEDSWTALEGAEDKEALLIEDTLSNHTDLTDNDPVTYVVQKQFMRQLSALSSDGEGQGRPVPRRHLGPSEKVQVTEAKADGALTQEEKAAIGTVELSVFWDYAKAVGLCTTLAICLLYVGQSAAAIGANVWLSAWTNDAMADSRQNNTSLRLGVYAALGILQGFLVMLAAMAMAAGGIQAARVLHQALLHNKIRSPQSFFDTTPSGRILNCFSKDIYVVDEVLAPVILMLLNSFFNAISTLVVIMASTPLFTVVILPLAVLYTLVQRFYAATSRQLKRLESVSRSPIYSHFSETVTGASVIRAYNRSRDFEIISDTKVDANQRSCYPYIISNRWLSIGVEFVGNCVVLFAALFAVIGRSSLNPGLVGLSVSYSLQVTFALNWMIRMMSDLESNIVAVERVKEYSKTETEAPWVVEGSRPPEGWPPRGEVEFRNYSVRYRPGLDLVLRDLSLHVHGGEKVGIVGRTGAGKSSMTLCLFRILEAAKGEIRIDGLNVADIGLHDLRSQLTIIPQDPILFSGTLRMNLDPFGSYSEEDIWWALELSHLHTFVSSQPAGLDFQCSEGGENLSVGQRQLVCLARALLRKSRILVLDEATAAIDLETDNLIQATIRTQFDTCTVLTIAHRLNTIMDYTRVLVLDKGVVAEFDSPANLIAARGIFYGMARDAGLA

Row | Structure (SMILES) | Activity
22 | CC(C)Nc1cccnc1N1CCN(C(=O)c2cc3cc(NS(C)(=O)=O)ccc3[nH]2)CC1 [DELAVIRDINE] | Active

biological target: T2, Multidrug resistance-associated protein 1; test: Inhibition of human MRP1 expressed in MDCK2 cells assessed as increase in intracellular CMF fluorescence at 10 uM by CMFDA assay; assay type: cell-based; settings: mdck-ii; procedure, shortened: as §1

Row | Structure (SMILES) | Activity
23 | O=C1Nc2ccc(Cl)cc2[C@@](C#CC2CC2)(C(F)(F)F)O1 [EFAVIRENZ] | Active
24 | Cc1ccnc2c1NC(=O)c1cccnc1N2C1CC1 [NEVIRAPINE] | Active
25 | Nc1nc(NC2CC2)c2ncn([C@H]3C=C[C@@H](CO)C3)c2n1 [ABACAVIR] | Active

Continued, values first:

Row | Activity | Structure (SMILES)
26 | Active | Nc1nc(=O)n([C@@H]2CS[C@H](CO)O2)cc1F [EMTRICITABINE]
27 | Active | C[C@H](Cn1cnc2c(N)ncnc21)OCP(=O)(O)O [TENOFOVIR ANHYDROUS]
28 | Active | Nc1ccn([C@@H]2CS[C@H](CO)O2)c(=O)n1 [LAMIVUDINE]

biological target: T3, ATP-binding cassette sub-family C member 3; test: Inhibition of human MRP3 expressed in MDCK2 cells assessed as increase in intracellular CMF fluorescence at 10 uM by CMFDA assay; assay type: cell-based; settings: mdck-ii; procedure, shortened: as §1

Row | Structure (SMILES) | Activity
29 | O=C1Nc2ccc(Cl)cc2[C@@](C#CC2CC2)(C(F)(F)F)O1 [EFAVIRENZ] | Active
30 | Cc1ccnc2c1NC(=O)c1cccnc1N2C1CC1 [NEVIRAPINE] | Active
31 | Nc1nc(NC2CC2)c2ncn([C@H]3C=C[C@@H](CO)C3)c2n1 [ABACAVIR] | Active

Other lines, results leading:

Row | Activity | Structure (SMILES)
32 | Active | Nc1nc(=O)n([C@@H]2CS[C@H](CO)O2)cc1F [EMTRICITABINE]
33 | Active | C[C@H](Cn1cnc2c(N)ncnc21)OCP(=O)(O)O [TENOFOVIR ANHYDROUS]
34 | Active | Nc1ccn([C@@H]2CS[C@H](CO)O2)c(=O)n1 [LAMIVUDINE]

biological target: T2, Multidrug resistance-associated protein 1; test: Inhibition of human MRP1 expressed in MDCK2 cells assessed as increase in intracellular CMF fluorescence at 16.7 uM by CMFDA assay; assay type: cell-based; settings: mdck-ii; procedure, shortened: as §1

Row | Structure (SMILES) | Activity
35 | CC(C)Nc1cccnc1N1CCN(C(=O)c2cc3cc(NS(C)(=O)=O)ccc3[nH]2)CC1 [DELAVIRDINE] | Active

biological target: T3, ATP-binding cassette sub-family C member 3; test: Inhibition of human MRP3 expressed in MDCK2 cells assessed as increase in intracellular CMF fluorescence by CMFDA assay; assay type: cell-based; settings: mdck-ii; procedure, shortened: as §1

Row | Structure (SMILES) | Activity
36 | O=C1Nc2ccc(Cl)cc2[C@@](C#CC2CC2)(C(F)(F)F)O1 [EFAVIRENZ] | Dose-dependent effect
37 | CC(C)Nc1cccnc1N1CCN(C(=O)c2cc3cc(NS(C)(=O)=O)ccc3[nH]2)CC1 [DELAVIRDINE] | Dose-dependent effect
38 | Cc1ccnc2c1NC(=O)c1cccnc1N2C1CC1 [NEVIRAPINE] | Dose-dependent effect

Now from value to compound:

Row | Activity | Structure (SMILES)
39 | Dose-dependent effect | Nc1nc(=O)n([C@@H]2CS[C@H](CO)O2)cc1F [EMTRICITABINE]
40 | Dose-dependent effect | C[C@H](Cn1cnc2c(N)ncnc21)OCP(=O)(O)O [TENOFOVIR ANHYDROUS]
41 | Dose-dependent effect | Nc1ccn([C@@H]2CS[C@H](CO)O2)c(=O)n1 [LAMIVUDINE]
